Screening results deposited in PubChem by several laboratories.
ANO1 block = inhibitors of mouse TMEM16A calcium-activated chloride channel; Q8BHY3; HEK293 TMEM16A/YFP iodide influx fluorescence, ionomycin; normalized B-score (activity score, 25-100; higher = stronger inhibition) at 10 µM; 1.2% of 310,000 active; AID 588511;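 active = ratio plate-corrected score three or more library SD toward inhibition, starting fluorescence score within five deviations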;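 also: score derived from kinetic fluorescence span divided by baseline fluorescence per well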
DAGLB inhibitor = diacylglycerol lipase beta (human) inhibition; HEK293T DAGLB membrane lysate, EnzChek fluorogenic substrate; inhibition, % at 5.17 µM; 0.059% of 340,000 active; in the data active = inhibition above about 34%;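 also: 0% = enzyme with vehicle and 100% = wells lacking enzyme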
Target sequence (Q8NCG7 whole entry, looked up): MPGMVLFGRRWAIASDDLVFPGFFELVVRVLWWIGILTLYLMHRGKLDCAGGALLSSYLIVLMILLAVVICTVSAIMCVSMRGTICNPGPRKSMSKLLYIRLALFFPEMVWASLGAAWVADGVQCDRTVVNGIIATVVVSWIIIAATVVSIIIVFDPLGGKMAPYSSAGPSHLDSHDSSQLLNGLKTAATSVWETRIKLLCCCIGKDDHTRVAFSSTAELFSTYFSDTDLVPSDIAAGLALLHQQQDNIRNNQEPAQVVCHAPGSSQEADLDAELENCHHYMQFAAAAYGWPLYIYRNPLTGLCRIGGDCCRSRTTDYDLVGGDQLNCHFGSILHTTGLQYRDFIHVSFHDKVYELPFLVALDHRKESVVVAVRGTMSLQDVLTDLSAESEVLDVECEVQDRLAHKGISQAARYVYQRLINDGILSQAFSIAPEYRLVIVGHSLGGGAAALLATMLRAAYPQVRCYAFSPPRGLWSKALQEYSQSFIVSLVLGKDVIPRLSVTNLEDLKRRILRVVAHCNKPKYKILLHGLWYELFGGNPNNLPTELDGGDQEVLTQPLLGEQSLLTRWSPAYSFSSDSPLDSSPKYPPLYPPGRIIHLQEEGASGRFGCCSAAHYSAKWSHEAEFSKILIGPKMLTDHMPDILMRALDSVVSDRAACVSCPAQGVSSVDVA
ANO1 activ = activates or potentiates the mouse TMEM16A chloride channel | HEK293 TMEM16A/YFP-H148Q/I152L, iodide quench fluorescence; active compounds read low | B-score at 10 µM | 0.3% of 340,000 active | AID 623877;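 active = fluorescence-ratio B-score plate-corrected deviation score at least 3 library SD below zero, with starting fluorescence score within 5 deviations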;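 also: channel opened by trigger with iodide after compound preincubation; score built on the fluorescence ratio of max minus min over baseline; more negative score means more quench and so TMEM16A activation or potentiation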
MT1-MMP act inh = blocks activation of human MT1-MMP; HT1080 RFP-PRO-GFP cells, GFP/RFP ratio fluorescence, overnight; percent of plate control window, DMSO zero; GFP/RFP ratio change, % at 20 µM; 0.061% of 360,000 active; AID 651647;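 active = GFP/RFP ratio change of at least 30% with cell ATP level not reduced by more than half and red fluorescence within 50% of control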
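system = RFP-PRO-GFP reporter HT1080 cells | dosing = 20 µM single dose, 1% DMSO | timing = overnight cell settling, then overnight compound exposure, 37 °C, 5% CO2 | read-out basis = GFP/RFP fluorescence ratio | controls = DMSO and RFP-L50D-GFP cell wells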
The depositor's hits bear a star; i = inactive; nt = no result given. Compounds with a hit are over-represented: about 1.3% of the library has one in this group of screens.

SMILES	ANO1 block	DAGLB inhibitor	ANO1 activ	MT1-MMP act inh
O=C(CN1CCN(c2ccccc2)CC1)Nc1scc2c1c(=O)oc1ccccc12	i	-2	i	7
C#CCOCCOCCOCCNc1nc(N2CCN(C(=O)CCCCCCCCCCNC(=O)[C@H](CCCCN)n3cc(CCCC(=O)O)nn3)CC2)nc(N2CCN(C(=O)CCCCCCCCCCNC(=O)[C@H](CCCN=C(N)N)n3cc(C[C@@H](C)CC)nn3)CC2)n1	100*	3	-16*	2
Cc1sc(N(C(=O)CCc2ccccc2)c2ccc(C(=O)O)cc2)nc1-c1ccccc1	25*	9	i	5
COc1cc(C(=O)N[C@H](C(=O)NC(C)C23CC4CC(CC(C4)C2)C3)C(C)C)cc(OC)c1OC (stereo not given in full)	100*	-4	i	-2
O=C(Nc1cccc2[nH]c([C@H]3C[C@H](O)[C@@H](CO)O3)nc12)NC(c1ccccc1)c1ccccc1	nt	nt	nt	-5
CCOc1ccc(NC(=O)CC2CC(C)(C)OC2=O)cc1 (stereo not given)	i	-5	i	8
COc1ccc(OC)c(CCNC(=O)Cn2sc3nc(C)cc(C)c3c2=O)c1	25*	nt	nt	nt
CCCCn1c(SCC(N)=O)nnc1-c1ccco1	i	-2	i	-4
CCN(CC(=O)Nc1c(F)cccc1F)C(=O)/C=C/c1ccc(S(=O)(=O)N2CCCCCC2)cc1	25*	-1	i	-4
CCN(CC)S(=O)(=O)c1ccc(OC)c(NC(=O)c2ccc([N+](=O)[O-])cc2)c1	i	-1	i	-1
Cc1ccc(C2(c3ccc(C)cc3)CC2C(=O)Nc2ccc([N+](=O)[O-])cc2O)cc1 (stereo not given)	100*	-4	i	5
CCOc1ccc(C(=S)NC2CCCCC2)cc1OCC	i	-5	-6.5*	3
COc1ccc(OC)c(N)c1	i	4	i	37*
C=CCn1nc(C(=O)N2CCOCC2)cc1-c1sc(NC(=O)c2ccccc2)nc1C	nt	-2	nt	-7
O=C1C=C(c2cccc(CO)c2)C[C@@H](c2ccc(Cl)cc2)C1	nt	-4	i	13
Cc1ccc(S(=O)(=O)N2[C@@H](c3ccccc3)C(C(=O)O)=CC[C@H]2c2ccc(C(C)C)cc2)cc1	100*	3	i	2
COc1ccc(CN(C)C(=O)CCN(c2ccccc2)S(=O)(=O)c2ccc(C)cc2)c(OC)c1	25*	-8	i	-9
CCCCNC(=O)C1(C)CCCCN1C(=O)c1cc2ccccc2s1 (stereo not given)	nt	nt	nt	1
CC(/C=C/c1ccc(O)cc1)=NNc1ccccc1	nt	2	i	-3
COc1ccccc1OCCCCOc1ccccc1C(C)=O	25*	-8	i	-1
O=C(c1ccc(Cl)c(Cl)c1)N1CCN(c2ccccn2)CC1	i	-5	i	0
CCN(C(=O)CSc1ncnc2sc(C)c(C)c12)C1CCS(=O)(=O)C1 (stereo not given)	i	3	-40*	2
O=C(NNC(=S)NC(=O)C12CC3CC(CC(C3)C1)C2)c1ccncc1	25*	2	i	-4
O=C(O)CCN1C(=O)/C(=C/c2ccc(-c3nc4ccccc4s3)o2)SC1=S	i	3	i	-4
CC[C@@H](C(=O)[C@@H](C)[C@@H](O)[C@H](C)CCc1ccc(C)c(O)c1C(=O)O)[C@H]1O[C@](CC)([C@H]2CC[C@](O)(CC)[C@H](C)O2)C[C@@H]1C	100*	34	-5.5*	-6
SMILES	ANO1 block	DAGLB inhibitor	ANO1 activ	MT1-MMP act inh
COc1ccc(-c2nc(CSCC(=O)NCc3ccco3)c(C)o2)cc1	100*	-3	i	-1
O=C(O)c1cccc(Cn2c(Cl)c(/C=N/NC(=O)c3ccccc3Cl)sc2=O)c1	i	-1	i	1
NC(=O)NC(CC(=O)OCC(=O)Nc1nnc(-c2ccccc2)o1)c1ccc(Cl)cc1 (stereo not given)	nt	1	nt	-3
Cc1oc2c(c(=O)c1C)C(=O)CC(c1ccccc1)C2 (stereo not given)	i	-4	i	2
COC(=O)c1cc2ccsc2n1CC(=O)Nc1cc(Cl)ccc1OC	25*	-3	i	-15
CCOC(=O)CN1CC23C=CC(O2)C(C(=O)NCCc2ccccc2)C3C1=O (stereo not given)	i	1	-11*	3
CCOC(=O)Nc1ccc2c(c1)N(C(=O)CN(C)C)c1ccccc1CC2	100*	1	i	0
CCCCCCCn1c2c(c(=N)c3ccccc31)CCC2	100*	4	-5.1*	-28
Cc1nc(C)c(-c2csc(NCc3ccco3)n2)s1	i	-2	i	3
CS(=O)(=O)N1CCCCC1c1cc(C(=O)Nc2ccccc2Cl)no1 (stereo not given)	nt	nt	nt	-1
CCc1nnc(NS(=O)(=O)c2ccc(NC(=S)NC(=O)/C=C/c3ccc(C(C)C)cc3)cc2)s1	100*	19	i	0
CSc1ccccc1NC(=O)CN(C)Cc1cccc(Cl)c1	i	-9	-39*	-4
COC(=O)c1ccc(Oc2ccc(S(=O)(=O)N3CCCCC3)cc2N)cc1	i	-1	i	-2
Cc1cccc(OCCn2c(=S)[nH]c3ccccc32)c1	i	-4	i	0
Cc1ccc(N2C(=O)[C@@H]3C(c4cccnc4)=NO[C@@H]3C2=O)c(C)c1	25*	0	i	-1
CCCN1C2CCCC1CC(NC(=O)c1ccccc1OC)C2 (stereo not given)	100*	-2	i	0
Cc1cc(Nc2ccccc2)nn1C(=O)c1ccccc1	25*	-5	i	13
CN(CC(=O)Nc1ccc(Cl)c(C(F)(F)F)c1)C(=O)c1cccc(N2C(=O)CCC2=O)c1	nt	1	i	2
CCn1c(CSCc2ccc(C)cc2)nnc1SCC(=O)N1CCN(c2ccccc2)CC1	25*	4	i	3
Cc1cc2ccccc2n1CCNC(=O)C1CCCC1	i	2	i	56
CCc1nc2ccc(C(=O)NCCOc3ccc(OC)cc3)cn2c1N(CCC(C)C)CCN(C)C	nt	nt	nt	-3
CCOC(=O)C(=O)Nc1ccc(S(=O)(=O)Nc2nccc(C)n2)cc1	nt	-3	nt	0
Cc1cc(C)n(C(=O)/C(C#N)=N/Nc2cc(Cl)cc(Cl)c2)n1	100*	-2	i	-9
NC(CCCCc1ccccc1)c1cccc2ccccc12 (stereo not given)	25*	nt	nt	nt
NC(=O)c1ccccc1NC(=O)c1ccccc1Cl	i	-2	i	-1
SMILES	ANO1 block	DAGLB inhibitor	ANO1 activ	MT1-MMP act inh
CCOc1ccc(NS(=O)(=O)c2cc3c(cc2C)N(C)CCO3)cc1	i	-1	-9*	-3
COc1cccc(OCCSc2nc(N)cc(N)n2)c1	25*	1	i	-1
COc1ccc(C2=NS(=O)(=O)N(C)C(C(=O)Nc3ccc(C(C)=O)cc3)=C2)cc1OC	25*	0	i	9
CCCN(CCC)CCCNC(=O)CC(C(=O)N1CCc2ccccc21)n1ccnc1 (stereo not given)	25*	1	i	1
Cc1cc(-c2ccc(S(=O)(=O)N(C)c3ccc(C)c(C)c3)s2)on1	i	-15	i	-12
Cc1ccc(S(=O)(=O)N(C)C)cc1NC(=O)c1cc(=O)[nH]c2ccccc12	i	-2	-6.6*	0
